Measurements from ChEMBL document CHEMBL1122863, “Renin inhibitors. Syntheses of subnanomolar, competitive, transition-state analogue inhibitors containing a novel analogue of statine” (J Med Chem, 1985).
Residues, ends and D or L forms follow the SMILES beside them.

How the values were obtained:
Renin [1] = target: T1, Renin (Homo sapiens, UniProt P00797); experiment: Inhibition of human kidney renin
T1 sequence (P00797 whole entry): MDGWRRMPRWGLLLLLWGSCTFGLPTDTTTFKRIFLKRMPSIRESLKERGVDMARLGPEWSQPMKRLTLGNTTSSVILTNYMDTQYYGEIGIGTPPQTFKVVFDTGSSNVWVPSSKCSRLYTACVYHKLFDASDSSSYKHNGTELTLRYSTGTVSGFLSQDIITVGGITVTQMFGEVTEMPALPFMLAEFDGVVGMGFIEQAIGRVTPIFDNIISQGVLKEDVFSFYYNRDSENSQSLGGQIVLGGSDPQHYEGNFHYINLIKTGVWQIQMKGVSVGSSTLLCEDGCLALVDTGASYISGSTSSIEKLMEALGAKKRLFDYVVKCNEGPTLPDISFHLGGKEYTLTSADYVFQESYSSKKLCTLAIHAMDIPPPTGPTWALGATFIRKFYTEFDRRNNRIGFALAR
Procedure, shortened: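 Fluorometric assay with a synthetic tetradecapeptide substrate, pH 7.20 citrate/phosphate, 37 °C. Ki obtained by fitting to a competitive inhibition equation, sometimes from data pooled across two independent experiments. Reproducible within ±20%.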

Renin [2] = target: T1, Renin; experiment: Inhibition of human plasma renin; format: cell-free
Procedure, shortened: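 Renin in reconstituted lyophilized human plasma (high- or low-renin lots), acting on endogenous angiotensinogen. Angiotensin I was measured by radioimmunoassay at pH 7.4 phosphate, 37 °C, with 8-hydroxyquinoline or PMSF as angiotensinase inhibitor. Inhibitor stocks were 1.00×10⁻³ M in methanol or acetic acid. IC50 taken from several concentrations bracketing it.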

Renin (Canis familiaris) = experiment: Inhibition of Renin
Mus musculus = species: Mus musculus; experiment: The compound was tested for inhibition of mouse submaxillary renin.; format: functional
Procedure, shortened: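 Mouse submaxillary gland renin was run like the human kidney renin assay: synthetic tetradecapeptide substrate, fluorometric read-out, pH 7.20 citrate/phosphate, 37 °C. Ki came from a competitive inhibition fit.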

Rhizopuspepsin = target: T2, Rhizopuspepsin (Rhizopus microsporus var. chinensis, UniProt P06026); experiment: Inhibition of rhizopuspepsin
T2 sequence (P06026 whole entry): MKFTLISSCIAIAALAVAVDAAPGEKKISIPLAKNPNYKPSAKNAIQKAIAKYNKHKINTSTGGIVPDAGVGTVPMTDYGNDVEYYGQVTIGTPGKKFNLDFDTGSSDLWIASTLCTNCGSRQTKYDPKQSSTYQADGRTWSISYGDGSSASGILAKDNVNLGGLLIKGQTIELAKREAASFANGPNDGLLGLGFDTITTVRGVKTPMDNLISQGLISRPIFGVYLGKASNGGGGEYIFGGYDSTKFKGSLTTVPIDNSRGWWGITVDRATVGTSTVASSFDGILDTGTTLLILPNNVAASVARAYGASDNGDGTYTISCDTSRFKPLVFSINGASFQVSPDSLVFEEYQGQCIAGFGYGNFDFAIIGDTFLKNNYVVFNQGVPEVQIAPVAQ
Procedure, shortened: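 IC50 came from several inhibitor concentrations and was converted to Ki by the Cha equation, assuming competitive inhibition.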

Pepsin A = Pepsin A (Sus scrofa, UniProt P00791); experiment: The compound was tested for inhibition of porcine pepsin.
Chain of Pepsin A (P00791 whole entry): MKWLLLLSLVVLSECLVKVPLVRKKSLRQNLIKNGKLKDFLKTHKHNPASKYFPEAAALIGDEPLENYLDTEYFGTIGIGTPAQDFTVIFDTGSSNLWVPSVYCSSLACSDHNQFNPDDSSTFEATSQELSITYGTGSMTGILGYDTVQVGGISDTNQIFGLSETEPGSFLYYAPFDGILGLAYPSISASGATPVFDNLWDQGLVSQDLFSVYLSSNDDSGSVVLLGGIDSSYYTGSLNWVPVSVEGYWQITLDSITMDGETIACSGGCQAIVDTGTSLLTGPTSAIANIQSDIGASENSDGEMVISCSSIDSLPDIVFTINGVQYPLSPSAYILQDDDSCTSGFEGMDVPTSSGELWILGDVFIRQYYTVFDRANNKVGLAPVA

SMILES | Ki (Renin [1]) [nM] | IC50 (Renin [2]) [nM] | IC50 (Renin (Canis familiaris)) [nM] | Ki (Mus musculus) [nM] | Ki (Rhizopuspepsin) [nM] | Ki (Pepsin A) [nM]
CC(C)C[C@H](NC(=O)C[C@H](O)[C@H](CC1CCCCC1)NC(=O)[C@H](Cc1c[nH]cn1)NC(=O)COc1ccccc1)C(=O)N[C@@H](Cc1ccccc1)C(N)=O | 14 | 1000 | > 1000 |  |  | 
CC(C)C[C@H](NC(=O)C[C@H](O)[C@H](Cc1ccccc1)NC(=O)[C@H](Cc1c[nH]cn1)NC(=O)COc1ccccc1)C(=O)N[C@@H](Cc1ccccc1)C(N)=O | 580 | > 1000 | > 1000 |  |  | 
CC(C)C[C@H](NC(=O)C[C@H](O)[C@H](CC1CCCCC1)NC(=O)[C@H](Cc1c[nH]cn1)NC(=O)[C@H](Cc1ccccc1)NC(=O)OC(C)(C)C)C(=O)N[C@@H](Cc1ccccc1)C(N)=O (HELM PEPTIDE1{[CC(C)(C)OC(=O)[*:2]].F.H.[O=C(C[C@H](O)[C@H](CC1CCCCC1)N[*:1])[*:2]].L.F.[am]}$$$$V2.0) | 0.88 | 2.2 | 13 |  |  | 
CC(C)CC(=O)N[C@@H](Cc1c[nH]cn1)C(=O)N1CCC[C@H]1C(=O)N[C@@H](Cc1ccccc1)C(=O)N[C@@H](Cc1c[nH]cn1)C(=O)N[C@@H](CC(C)C)[C@@H](O)CC(=O)N[C@@H](CC(C)C)C(=O)N[C@@H](Cc1ccccc1)C(N)=O (HELM PEPTIDE1{[CC(C)CC(=O)[*:2]].H.P.F.H.[CC(C)C[C@H](N[*:1])[C@@H](O)CC(=O)[*:2]].L.F.[am]}$$$$V2.0) |  |  |  | 14 | 200 | 27
CC(C)CC(=O)N[C@@H](Cc1c[nH]cn1)C(=O)N1CCC[C@H]1C(=O)N[C@@H](Cc1ccccc1)C(=O)N[C@@H](Cc1c[nH]cn1)C(=O)N[C@@H](CC1CCCCC1)C(O)CC(=O)N[C@@H](CC(C)C)C(=O)N[C@@H](Cc1ccccc1)C(N)=O (some centres not stated) (HELM PEPTIDE1{[CC(C)CC(=O)[*:2]].H.P.F.H.[O=C(CC(O)[C@H](CC1CCCCC1)N[*:1])[*:2]].L.F.[am]}$$$$V2.0) |  |  |  | 2.1 | 230 | 28
CC(C)C[C@H](NC(=O)C[C@H](O)[C@H](CC1CCCCC1)NC(=O)[C@H](Cc1c[nH]cn1)NC(=O)[C@H](Cc1ccccc1)NC(=O)OC(C)C)C(=O)N[C@@H](Cc1ccccc1)C(N)=O (HELM PEPTIDE1{[CC(C)OC(=O)[*:2]].F.H.[O=C(C[C@H](O)[C@H](CC1CCCCC1)N[*:1])[*:2]].L.F.[am]}$$$$V2.0) | 1.1 | 5.1 | 20 |  |  | 
CCOC(=O)N[C@@H](Cc1ccccc1)C(=O)N[C@@H](Cc1c[nH]cn1)C(=O)N[C@@H](CC1CCCCC1)[C@@H](O)CC(=O)N[C@@H](CC(C)C)C(=O)N[C@@H](Cc1ccccc1)C(N)=O (HELM PEPTIDE1{[CCOC(=O)[*:2]].F.H.[O=C(C[C@H](O)[C@H](CC1CCCCC1)N[*:1])[*:2]].L.F.[am]}$$$$V2.0) | 0.52 | 0.76 | 9.5 |  |  | 
CC(C)C[C@H](NC(=O)C[C@H](O)[C@H](CC(C)C)NC(=O)[C@H](Cc1c[nH]cn1)NC(=O)COc1ccccc1)C(=O)N[C@@H](Cc1ccccc1)C(N)=O (HELM PEPTIDE1{[O=C(COc1ccccc1)[*:2]].H.[CC(C)C[C@H](N[*:1])[C@@H](O)CC(=O)[*:2]].L.F.[am]}$$$$V2.0) | 4100 |  |  |  |  | 
